Here are results for eleven molecules from ChEMBL document CHEMBL1157789, “Design, synthesis and SAR of phenylamino-substituted 5,11-dihydro-dibenzo[a,d]cyclohepten-10-ones and 11H-dibenzo[b,f]oxepin-10-ones as p38 MAP kinase inhibitors” (Bioorg Med Chem Lett, 2010).

pIC50: −log10 of the molar value. The source made the active and inactive calls. The calls are words filed in the database; no cut-off is given here.

A short description of assay [1]: Inhibition of p38 assessed as rate of ATF-2 phosphorylation by immunosorbent non-radioactive enzyme assay. A digest of the protocol: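 p38α MAP kinase ELISA-type (immunosorbent, non-radioactive) assay. Enzyme was incubated with ATP at 100 µM, ATF-2 as substrate, and test compound at 10^-5 to 10^-8 M. Activity was read as the rate of ATF-2 phosphorylation. SB203580 served as the reference inhibitor.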

The target of assay [2] is RAC-alpha serine/threonine-protein kinase (Homo sapiens) (UniProt P31749). Briefly: Inhibition of AKT1 at 10 uM.
Assay [3] concerns the target T1, NUAK family SNF1-like kinase 1 (Homo sapiens) (UniProt O60285).
T1 sequence (whole entry): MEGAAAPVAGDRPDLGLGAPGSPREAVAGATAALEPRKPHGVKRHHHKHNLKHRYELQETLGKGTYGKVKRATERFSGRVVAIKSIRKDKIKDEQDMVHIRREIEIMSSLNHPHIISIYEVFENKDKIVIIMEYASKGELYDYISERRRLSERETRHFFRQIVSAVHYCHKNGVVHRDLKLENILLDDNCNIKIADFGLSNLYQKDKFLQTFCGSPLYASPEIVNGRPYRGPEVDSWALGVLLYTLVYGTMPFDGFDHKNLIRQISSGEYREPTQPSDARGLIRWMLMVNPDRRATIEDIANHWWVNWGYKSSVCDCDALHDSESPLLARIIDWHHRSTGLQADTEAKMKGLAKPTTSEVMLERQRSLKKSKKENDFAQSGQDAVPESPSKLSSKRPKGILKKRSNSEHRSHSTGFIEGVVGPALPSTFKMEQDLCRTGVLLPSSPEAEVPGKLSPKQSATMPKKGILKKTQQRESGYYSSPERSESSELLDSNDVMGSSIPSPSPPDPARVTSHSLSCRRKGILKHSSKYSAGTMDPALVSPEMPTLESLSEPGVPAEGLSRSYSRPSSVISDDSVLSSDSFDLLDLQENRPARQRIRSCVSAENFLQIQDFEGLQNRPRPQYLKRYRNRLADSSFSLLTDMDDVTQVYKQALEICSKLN
Briefly: Inhibition of ARK5 at 10 uM.

Assay [4] has as its target Aurora kinase B (Homo sapiens) (UniProt Q96GD4). In words: Inhibition of Aurora B at 10 uM.
The target in assay [5] is Tyrosine-protein kinase receptor UFO (Homo sapiens) (UniProt P30530). Briefly: Inhibition of AXL at 10 uM.
Assay [6] has as its system Serine/threonine-protein kinase B-raf (Homo sapiens), P15056 [V600E]. In words: Inhibition of B-Raf V600E mutant at 10 uM.
Assay [7] deals with Casein kinase II subunit alpha (Homo sapiens) (UniProt P68400). Briefly: Inhibition of CK2alpha1 at 10 uM.
Assay [8] addresses Focal adhesion kinase 1 (Homo sapiens) (UniProt Q05397). In words: Inhibition of FAK at 10 uM.
Assay [9] concerns the target Insulin-like growth factor 1 receptor (Homo sapiens) (UniProt P08069). Briefly: Inhibition of IGF1R at 10 uM.
The target in assay [10] is Insulin receptor (Homo sapiens) (UniProt P06213). In words: Inhibition of INSR at 10 uM.
In assay [11] the target is Hepatocyte growth factor receptor (Homo sapiens) (UniProt P08581). Briefly: Inhibition of MET at 10 uM.
Assay [12] deals with Serine/threonine-protein kinase PLK1 (Homo sapiens) (UniProt P53350). In words: Inhibition of PLK1 at 10 uM.
For assay [13], the target named is Serine/threonine-protein kinase N1 (Homo sapiens) (UniProt Q16512). Briefly: Inhibition of PRK1 at 10 uM.
Assay [14] addresses T2, Serine/threonine-protein kinase PLK4 (Homo sapiens) (UniProt O00444).
T2 sequence (whole entry): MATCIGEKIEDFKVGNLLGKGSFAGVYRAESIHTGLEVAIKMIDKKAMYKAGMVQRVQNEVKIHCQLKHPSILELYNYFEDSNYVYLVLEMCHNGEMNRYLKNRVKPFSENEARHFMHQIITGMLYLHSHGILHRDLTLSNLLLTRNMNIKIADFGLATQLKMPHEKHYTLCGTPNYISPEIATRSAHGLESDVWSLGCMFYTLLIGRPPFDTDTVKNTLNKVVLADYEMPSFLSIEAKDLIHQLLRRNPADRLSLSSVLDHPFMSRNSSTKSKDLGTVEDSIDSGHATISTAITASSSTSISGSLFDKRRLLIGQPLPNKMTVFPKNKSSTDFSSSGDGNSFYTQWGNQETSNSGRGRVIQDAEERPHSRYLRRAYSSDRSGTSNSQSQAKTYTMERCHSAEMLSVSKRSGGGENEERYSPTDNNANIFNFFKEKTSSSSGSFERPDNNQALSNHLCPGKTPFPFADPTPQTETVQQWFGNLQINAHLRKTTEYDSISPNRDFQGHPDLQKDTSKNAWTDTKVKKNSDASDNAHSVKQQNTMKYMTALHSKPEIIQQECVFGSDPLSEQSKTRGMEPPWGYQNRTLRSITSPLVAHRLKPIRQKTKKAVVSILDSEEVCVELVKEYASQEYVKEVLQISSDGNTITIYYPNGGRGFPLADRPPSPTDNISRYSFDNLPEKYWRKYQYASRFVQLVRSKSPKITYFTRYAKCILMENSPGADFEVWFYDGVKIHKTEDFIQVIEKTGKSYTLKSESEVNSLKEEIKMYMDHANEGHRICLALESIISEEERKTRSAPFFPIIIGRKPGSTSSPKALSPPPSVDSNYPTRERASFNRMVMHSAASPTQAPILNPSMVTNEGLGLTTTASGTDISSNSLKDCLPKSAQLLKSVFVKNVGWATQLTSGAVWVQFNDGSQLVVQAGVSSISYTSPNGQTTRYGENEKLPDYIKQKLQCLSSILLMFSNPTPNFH
Briefly: Inhibition of SAK at 10 uM.

Assay [15] concerns the target Proto-oncogene tyrosine-protein kinase Src (Homo sapiens) (UniProt P12931). Briefly: Inhibition of SRC at 10 uM.
In assay [16] the target is BDNF/NT-3 growth factors receptor (Homo sapiens) (UniProt Q16620). In words: Inhibition of TRKB at 10 uM.
Assay [17] concerns the target Vascular endothelial growth factor receptor 2 (Homo sapiens) (UniProt P35968). In words: Inhibition of VGFR2 at 10 uM.

Sequence of Hepatocyte growth factor receptor (Homo sapiens) (P08581 whole entry): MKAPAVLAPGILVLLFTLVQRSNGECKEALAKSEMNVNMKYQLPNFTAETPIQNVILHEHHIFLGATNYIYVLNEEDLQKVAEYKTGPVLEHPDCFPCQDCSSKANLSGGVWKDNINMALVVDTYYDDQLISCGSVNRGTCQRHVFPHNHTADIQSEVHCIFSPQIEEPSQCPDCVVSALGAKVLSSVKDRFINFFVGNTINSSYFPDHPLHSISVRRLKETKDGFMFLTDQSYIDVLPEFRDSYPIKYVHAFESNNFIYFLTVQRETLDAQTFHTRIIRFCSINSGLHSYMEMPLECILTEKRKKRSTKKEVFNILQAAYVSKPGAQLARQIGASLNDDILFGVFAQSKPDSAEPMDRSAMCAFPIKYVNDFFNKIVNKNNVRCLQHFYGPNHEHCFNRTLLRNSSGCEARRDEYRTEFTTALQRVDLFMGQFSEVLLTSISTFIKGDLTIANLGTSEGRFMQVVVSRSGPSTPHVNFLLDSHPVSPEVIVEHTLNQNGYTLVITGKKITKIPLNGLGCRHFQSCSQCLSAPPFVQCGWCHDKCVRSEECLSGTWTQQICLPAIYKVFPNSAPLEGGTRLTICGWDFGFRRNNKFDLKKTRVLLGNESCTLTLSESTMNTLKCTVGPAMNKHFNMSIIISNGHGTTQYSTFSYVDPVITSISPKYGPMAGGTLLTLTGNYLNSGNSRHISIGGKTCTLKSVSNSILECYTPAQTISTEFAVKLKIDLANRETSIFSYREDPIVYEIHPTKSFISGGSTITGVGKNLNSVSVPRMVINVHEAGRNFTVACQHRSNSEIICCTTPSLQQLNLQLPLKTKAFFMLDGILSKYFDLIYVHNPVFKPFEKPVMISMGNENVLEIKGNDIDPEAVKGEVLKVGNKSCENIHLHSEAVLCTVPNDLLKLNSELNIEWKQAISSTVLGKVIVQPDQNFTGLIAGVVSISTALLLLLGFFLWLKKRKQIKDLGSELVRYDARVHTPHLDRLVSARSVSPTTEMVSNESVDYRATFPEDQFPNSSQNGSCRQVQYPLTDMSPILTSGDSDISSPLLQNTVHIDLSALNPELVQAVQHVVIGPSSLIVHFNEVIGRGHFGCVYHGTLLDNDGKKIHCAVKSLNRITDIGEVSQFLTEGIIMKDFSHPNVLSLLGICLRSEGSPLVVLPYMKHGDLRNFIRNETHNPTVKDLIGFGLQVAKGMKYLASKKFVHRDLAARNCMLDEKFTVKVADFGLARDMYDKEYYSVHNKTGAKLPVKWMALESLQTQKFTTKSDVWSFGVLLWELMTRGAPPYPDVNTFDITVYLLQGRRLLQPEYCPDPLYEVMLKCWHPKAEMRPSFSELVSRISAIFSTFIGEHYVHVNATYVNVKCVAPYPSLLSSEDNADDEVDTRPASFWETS
Sequence of Casein kinase II subunit alpha (Homo sapiens) (P68400 whole entry, looked up): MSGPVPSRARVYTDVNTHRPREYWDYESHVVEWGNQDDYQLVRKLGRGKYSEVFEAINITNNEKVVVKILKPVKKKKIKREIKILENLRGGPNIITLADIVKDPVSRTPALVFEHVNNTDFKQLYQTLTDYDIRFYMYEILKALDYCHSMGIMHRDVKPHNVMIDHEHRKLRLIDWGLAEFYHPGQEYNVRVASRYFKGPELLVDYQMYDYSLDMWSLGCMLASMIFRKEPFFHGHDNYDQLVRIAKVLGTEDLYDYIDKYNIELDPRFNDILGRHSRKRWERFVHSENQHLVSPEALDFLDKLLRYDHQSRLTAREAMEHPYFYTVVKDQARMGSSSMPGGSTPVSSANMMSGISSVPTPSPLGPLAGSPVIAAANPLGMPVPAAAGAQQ
Sequence of Focal adhesion kinase 1 (Homo sapiens) (Q05397 2-1052 limits assumed): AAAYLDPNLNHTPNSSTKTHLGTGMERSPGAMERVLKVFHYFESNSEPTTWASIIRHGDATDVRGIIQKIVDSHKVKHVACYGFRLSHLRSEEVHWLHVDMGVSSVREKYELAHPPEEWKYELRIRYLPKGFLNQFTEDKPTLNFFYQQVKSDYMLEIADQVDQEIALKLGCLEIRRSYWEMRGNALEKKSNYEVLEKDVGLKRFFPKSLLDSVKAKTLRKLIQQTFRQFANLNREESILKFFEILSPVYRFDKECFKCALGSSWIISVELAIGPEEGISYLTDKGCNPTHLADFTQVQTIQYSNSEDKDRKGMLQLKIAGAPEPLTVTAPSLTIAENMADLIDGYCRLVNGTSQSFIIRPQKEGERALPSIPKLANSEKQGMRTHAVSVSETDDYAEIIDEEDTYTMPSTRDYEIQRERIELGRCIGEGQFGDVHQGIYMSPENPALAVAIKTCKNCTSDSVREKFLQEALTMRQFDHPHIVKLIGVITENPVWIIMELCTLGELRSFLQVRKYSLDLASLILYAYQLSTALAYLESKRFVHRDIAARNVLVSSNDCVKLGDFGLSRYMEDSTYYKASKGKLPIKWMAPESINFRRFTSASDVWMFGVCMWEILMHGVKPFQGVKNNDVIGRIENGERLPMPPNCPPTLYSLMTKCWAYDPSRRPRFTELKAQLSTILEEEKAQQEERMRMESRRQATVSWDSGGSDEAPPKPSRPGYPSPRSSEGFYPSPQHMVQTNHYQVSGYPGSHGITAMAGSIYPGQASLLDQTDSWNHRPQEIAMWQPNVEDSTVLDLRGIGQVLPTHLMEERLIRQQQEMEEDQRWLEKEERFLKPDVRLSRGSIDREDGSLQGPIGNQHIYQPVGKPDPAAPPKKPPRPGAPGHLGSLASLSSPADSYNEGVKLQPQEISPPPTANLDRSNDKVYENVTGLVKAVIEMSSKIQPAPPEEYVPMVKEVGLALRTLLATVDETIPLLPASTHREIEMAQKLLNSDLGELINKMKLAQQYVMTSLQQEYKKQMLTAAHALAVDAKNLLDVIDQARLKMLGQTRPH
Sequence of Serine/threonine-protein kinase N1 (Homo sapiens) (Q16512 2-942 limits assumed): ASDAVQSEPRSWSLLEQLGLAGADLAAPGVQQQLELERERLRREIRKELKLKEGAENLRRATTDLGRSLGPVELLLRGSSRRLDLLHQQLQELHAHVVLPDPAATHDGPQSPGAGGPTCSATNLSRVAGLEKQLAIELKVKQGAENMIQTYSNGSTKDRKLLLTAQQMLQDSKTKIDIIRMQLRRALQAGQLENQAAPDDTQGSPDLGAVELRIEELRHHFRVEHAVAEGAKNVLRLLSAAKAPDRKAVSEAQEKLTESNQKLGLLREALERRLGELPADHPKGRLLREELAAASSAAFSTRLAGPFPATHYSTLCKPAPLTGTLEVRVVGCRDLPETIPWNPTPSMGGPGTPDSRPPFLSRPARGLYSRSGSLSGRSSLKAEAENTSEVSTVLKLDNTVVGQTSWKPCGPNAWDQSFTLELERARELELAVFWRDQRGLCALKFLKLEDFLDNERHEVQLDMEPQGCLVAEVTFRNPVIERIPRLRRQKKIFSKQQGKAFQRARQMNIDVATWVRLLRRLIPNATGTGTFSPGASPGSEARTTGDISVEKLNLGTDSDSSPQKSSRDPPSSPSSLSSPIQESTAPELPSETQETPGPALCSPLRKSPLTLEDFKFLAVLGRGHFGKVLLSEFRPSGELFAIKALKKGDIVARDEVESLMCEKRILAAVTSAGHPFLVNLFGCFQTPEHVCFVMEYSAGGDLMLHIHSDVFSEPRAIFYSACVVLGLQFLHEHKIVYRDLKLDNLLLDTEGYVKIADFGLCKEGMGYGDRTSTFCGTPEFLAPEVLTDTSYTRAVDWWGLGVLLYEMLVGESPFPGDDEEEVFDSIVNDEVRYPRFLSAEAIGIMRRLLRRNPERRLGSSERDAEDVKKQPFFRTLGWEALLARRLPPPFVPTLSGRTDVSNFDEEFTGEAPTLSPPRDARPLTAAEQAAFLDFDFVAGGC
Sequence of RAC-alpha serine/threonine-protein kinase (Homo sapiens) (P31749 whole entry): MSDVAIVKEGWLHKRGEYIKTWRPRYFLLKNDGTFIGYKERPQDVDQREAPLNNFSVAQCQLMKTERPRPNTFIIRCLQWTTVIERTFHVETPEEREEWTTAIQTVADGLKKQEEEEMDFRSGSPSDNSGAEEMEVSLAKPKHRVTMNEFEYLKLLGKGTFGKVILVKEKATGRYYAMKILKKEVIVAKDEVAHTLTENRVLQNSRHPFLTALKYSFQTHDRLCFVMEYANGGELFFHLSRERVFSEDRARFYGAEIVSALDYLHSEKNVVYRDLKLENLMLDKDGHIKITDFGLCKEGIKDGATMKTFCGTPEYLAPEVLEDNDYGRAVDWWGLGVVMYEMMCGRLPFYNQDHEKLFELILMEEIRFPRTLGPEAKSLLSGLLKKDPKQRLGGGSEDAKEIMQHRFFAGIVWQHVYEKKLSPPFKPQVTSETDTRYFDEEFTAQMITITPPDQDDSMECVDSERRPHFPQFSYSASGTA
Sequence of Serine/threonine-protein kinase B-raf (Homo sapiens), P15056 [V600E] (P15056 whole entry V600E): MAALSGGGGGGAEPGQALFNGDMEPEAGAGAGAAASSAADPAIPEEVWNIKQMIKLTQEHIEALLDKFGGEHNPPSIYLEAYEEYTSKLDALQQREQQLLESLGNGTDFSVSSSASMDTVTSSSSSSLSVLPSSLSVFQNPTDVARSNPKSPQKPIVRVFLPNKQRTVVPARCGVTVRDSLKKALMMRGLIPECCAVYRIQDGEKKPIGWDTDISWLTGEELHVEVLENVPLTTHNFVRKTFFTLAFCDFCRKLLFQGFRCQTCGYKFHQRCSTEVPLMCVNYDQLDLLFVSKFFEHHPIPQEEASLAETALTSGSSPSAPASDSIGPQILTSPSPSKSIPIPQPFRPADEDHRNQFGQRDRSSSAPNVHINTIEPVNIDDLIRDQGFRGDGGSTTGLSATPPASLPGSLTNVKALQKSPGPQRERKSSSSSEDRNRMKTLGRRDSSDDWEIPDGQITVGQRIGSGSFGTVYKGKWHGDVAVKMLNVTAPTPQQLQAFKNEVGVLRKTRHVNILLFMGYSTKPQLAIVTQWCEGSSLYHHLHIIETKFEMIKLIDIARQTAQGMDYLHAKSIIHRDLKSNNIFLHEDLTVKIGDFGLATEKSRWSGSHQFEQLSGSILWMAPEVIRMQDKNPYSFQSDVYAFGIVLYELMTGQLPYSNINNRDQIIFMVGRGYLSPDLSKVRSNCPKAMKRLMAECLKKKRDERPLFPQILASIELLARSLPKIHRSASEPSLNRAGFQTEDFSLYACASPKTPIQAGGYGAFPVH

Take `O=C1Cc2ccccc2Cc2cc(Nc3ccccc3)ccc21`: the pIC50 in assay [1] is 5.76. In addition, the inhibition result in assay [2], in assay [3], in assay [4], in assay [5], in [6] and in assay [7] was “inactive” throughout. In addition, the inhibition entry in [8], in assay [9], in assay [10], in assay [11], in [12] and in assay [13] was “inactive” each time. Also, the inhibition result in [14], in assay [15], in [16] and in [17] was “inactive” each time.
`Nc1cc(F)ccc1Nc1ccc2c(c1)CC(=O)c1ccccc1C2`: the pIC50 in assay [1] is 6.01. Further, the inhibition entry in [2], in assay [3], in [4], in assay [5], in [6] and in assay [7] was “inactive” each time. In addition, the inhibition entry in assay [8], in [9], in assay [10], in assay [11], in assay [12] and in assay [13] was “inactive” throughout. The inhibition entry in [14], in [15], in [16] and in [17] was “inactive” in each case.
Turning to `Nc1ccccc1Nc1ccc2c(c1)Cc1ccccc1CC2=O`, in assay [1], the pIC50 is 6.00. Moreover, the inhibition entry in assay [2], in assay [3], in assay [4], in assay [5], in assay [6] and in assay [7] was “inactive” in each case. The inhibition entry in assay [8], in assay [9], in [10], in assay [11], in assay [12] and in assay [13] was “inactive” throughout. The inhibition result in assay [14], in assay [15], in assay [16] and in assay [17] was “inactive” throughout.
As for `Nc1ccccc1Nc1ccc2c(c1)CCc1ccccc1C2=O`, the pIC50 in assay [1] was 7.30.
`Nc1cc(F)ccc1Nc1ccc2c(c1)Cc1ccccc1CC2=O`: the pIC50 in [1] is 5.76. In addition, the inhibition entry in [2], in assay [3], in [4], in [5], in [6] and in assay [7] was “inactive” throughout. Also, the inhibition entry in assay [8], in [9], in [10], in assay [11], in assay [12] and in [13] was “inactive” each time. For the same molecule, the inhibition entry in [14], in assay [15], in assay [16] and in assay [17] was “inactive” in each case.
Regarding `Nc1cc(F)ccc1Nc1ccc2c(c1)Oc1ccccc1CC2=O`, the pIC50 in assay [1] is 5.79.
As to `O=C1Cc2ccc(Nc3ccccc3)cc2Cc2ccccc21`, the pIC50 in assay [1] is 5.49. In addition, the inhibition result in assay [2], in assay [3], in assay [4], in assay [5], in assay [6] and in assay [7] was “inactive” in each case. The inhibition result in assay [8], in assay [9], in [10], in assay [11], in assay [12] and in [13] was “inactive” each time. For the same molecule, the inhibition result in [14], in assay [15], in assay [16] and in assay [17] was “inactive” in each case.
For `O=C1Cc2ccccc2Cc2cc(Nc3ccc(F)cc3F)ccc21`, the pIC50 in [1] was 5.82. In addition, the inhibition result in assay [2], in assay [3], in [4], in [5], in assay [6] and in [7] was “inactive” each time. The inhibition result in assay [8], in assay [9], in assay [10], in [11], in assay [12] and in assay [13] was “inactive” each time. Also, the inhibition result in assay [14], in assay [15], in assay [16] and in assay [17] was “inactive” each time.
`Nc1cc(F)ccc1Nc1ccc2c(c1)Cc1ccccc1C(=O)C2`: the negative logarithm of the IC50 (pIC50) in assay [1] is 5.42. The inhibition entry in assay [2], in [3], in assay [4], in assay [5], in assay [6] and in assay [7] was “inactive” throughout. For the same molecule, the inhibition entry in assay [8], in assay [9], in assay [10], in assay [11], in assay [12] and in [13] was “inactive” throughout. In addition, the inhibition entry in assay [14], in assay [15], in assay [16] and in assay [17] was “inactive” throughout.
Turning to `Nc1ccccc1Nc1ccc2c(c1)Oc1ccccc1CC2=O`, in assay [1], the pIC50 was 5.92.
With `O=C1Cc2ccccc2Oc2cc(Nc3ccccc3)ccc21`, in assay [1], the pIC50 is 5.53.

The term pIC50 denotes −log10 of the IC50, conventionally taken in molar units.
